The record followed here is ChEMBL document CHEMBL1126988, “Quinolone antibacterials containing the new 7-[3-(1-aminoethyl)-1- pyrrolidinyl] side chain: the effects of the 1-aminoethyl moiety and its stereochemical configurations on potency and in vivo efficacy” (J Med Chem, 1993).

In brackets after ≈: the same amount, converted by molar mass. Bounds are passed on as bounds.

As usually defined, the MIC is the least concentration at which growth counts as inhibited. By IC50 is commonly meant the concentration that inhibits the measured activity by half. Low readings indicate higher potency, high ones lower potency.

Assay [1] concerns Staphylococcus aureus. In words: Minimum inhibitory concentration was evaluated in vitro against Staphylococcus aureus UC 76. Format: functional. Put shortly:
(§1)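 Standard microtitration broth assay against a panel of 10 Gram-positive and Gram-negative organisms. MIC read in µg/mL and averaged over multiple experiments.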

Assay [2] deals with Streptococcus pyogenes. In words: Compounds were evaluated in vivo for antibacterial activity for mouse protection against Streptococcus pyogenes C 203 after oral administration. Format: functional. Conditions: for ED50: C 203, po, read-out: PD50.
Assay [3] deals with Escherichia coli. In words: Antibacterial activity in vitro against Escherichia coli Vogel. Format: functional. Put shortly:
as §1

The test system of the next assay is Pseudomonas aeruginosa. In words: Minimum inhibitory concentration was evaluated in vitro against Pseudomonas aeruginosa UI-18. Format: functional. Put shortly: as §1
The test system of assay [4] is Streptococcus pneumoniae. In words: Minimum inhibitory concentration was evaluated in vitro against Streptococcus pneumoniae SV-1. Format: functional. Put shortly: as §1
The test system of assay [5] is Streptococcus pyogenes. In words: Antibacterial activity measured as mouse protection against Streptococcus pyogenes C 203 after subcutaneous administration. The class given is functional.
The subject of assay [6] is Staphylococcus aureus. The assay can be described thus: Minimum inhibitory concentration was evaluated in vitro against Staphylococcus aureus H 228. The class given is functional. The method in brief:
as §1

Assay [7] can be described thus: Clonogenic cytotoxicity against hamster V-79 cells. The class given is functional, Cricetulus griseus, V79. Put shortly:
(§2)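 Chinese hamster V-79 cells grown overnight, then drug-treated for 3 h at 37 °C. Medium is replaced with fresh medium and cells are incubated 5 days to allow colony formation. IC50 (µg/mL) is the concentration inhibiting colony formation by 50% relative to control.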

In the next assay the test system is Enterobacter cloacae. The assay can be described thus: Minimum inhibitory concentration in vitro against Enterobacter cloacae MA 2646. The class given is functional.
In another assay the test system is Klebsiella pneumoniae. In words: Minimum inhibitory concentration was evaluated in vitro against Klebsiella pneumoniae MGH2. Format: functional. The method in brief:
as §1

In the next assay the test system is Enterococcus faecalis. In words: Minimum inhibitory concentration was evaluated in vitro against Enterococcus faecalis MGH-2. The class given is functional. Put shortly:
as §1

For assay [8], the species on record is Mus musculus. In words: Compounds was evaluated for phototoxicity no-effect dose in mouse. Format: functional. Put shortly: (§3)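 Depilated female CD-1 mice, five per dose plus controls. Animals are dosed orally and then exposed daily to UV-A (320–400 nm) for 3 h, for up to 4 days or until a definite positive response. Redness or erythema relative to controls, read 24 h after irradiation, counts as positive. Reported as the highest dose with no effect (mg/kg).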

Assay [9] relates to Streptococcus pyogenes. In words: Minimum inhibitory concentration was evaluated in vitro against Streptococcus pyogenes C 203. The class given is functional. The method in brief:
as §1

In another assay the test system is Providencia rettgeri. In words: Minimum inhibitory concentration was evaluated in vitro against Providencia rettgeri M1771. Format: functional. The method in brief:
as §1

The test system of assay [10] is Escherichia coli. The assay can be described thus: Antibacterial activity against Escherichia coli Vogel after oral administration in mouse. Conditions: for ED50: Escherichia coli, po, read-out: PD50. Format: functional.
Assay [11] is filed under the species Mus musculus. The assay can be described thus: Compounds were evaluated for phototoxicity no-effect dose in mouse. Format: functional. The method in brief: as §3
The subject of assay [12] is Escherichia coli. In words: Antibacterial activity against Escherichia coli Vogel after subcutaneous administration in mouse. The class given is functional. As to conditions: for ED50: Escherichia coli, sc, read-out: PD50.
In assay [13] the test system is Streptococcus pyogenes. In words: Antibacterial activity expressed as Minimum inhibitory concentration was evaluated in vitro against Streptococcus pyogenes C 203. Format: functional. Put shortly: as §1
Another assay deals with DNA gyrase (Escherichia coli, UniProt P0AES4+P0AES6). The assay can be described thus: Inhibition against DNA gyrase. Format: protein-complex assay.
Assay [14] is described as follows: Compound was evaluated for clonogenic cytotoxicity against hamster V-79 cells; 50% Inhibition. Format: functional, cell-based. Conditions: Cricetulus griseus, V79. Put shortly: as §2
The subject of assay [15] is Streptococcus pyogenes. The assay can be described thus: Compounds were evaluated in vivo for antibacterial activity for mouse protection against Streptococcus pyogenes C 203 after subcutaneous administration. Format: functional. Conditions: C 203, sc, read-out: PD50.
Assay [16] deals with Streptococcus pneumoniae. The assay can be described thus: Antibacterial activity expressed as Minimum inhibitory concentration was evaluated in vitro against Streptococcus pneumoniae SV-1. The class given is functional. The method in brief: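 Standard microtitration broth MIC (μg/mL), averaged from multiple experiments; one of a 10-organism Gram-positive/Gram-negative panel.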

The species named for assay [17] is Mus musculus. In words: Compounds were evaluated for phototoxicity in mouse and phototoxicity no-effect dose was reported. The class given is functional. The method in brief: as §3
For assay [18], the species on record is Mus musculus. The assay can be described thus: Compound was evaluated for phototoxicity no-effect dose in mouse. Format: functional. The method in brief:
as §3

Assay [19] relates to Streptococcus pyogenes. The assay can be described thus: Compound was evaluated in vivo for antibacterial activity for mouse protection against Streptococcus pyogenes C 203 after subcutaneous administration. The class given is functional. Conditions: sc, read-out: PD50.
[20] abbreviates: Escherichia coli, read-out: MIC.
Where [21] appears, read: Pseudomonas aeruginosa, read-out: MIC.
Where [22] appears, read: Staphylococcus aureus, read-out: MIC.
[23] abbreviates: Enterobacter cloacae, read-out: MIC.
[24] abbreviates: Klebsiella pneumoniae, read-out: MIC.
The mark [25] stands for this setting: Enterococcus faecalis, read-out: MIC.
Setting [26] is: Providencia rettgeri, read-out: MIC.
[27] abbreviates: Streptococcus pneumoniae, read-out: MIC.
[28] abbreviates: Streptococcus pyogenes, read-out: MIC.

For `CN[C@@H](C)[C@@H]1CCN(c2nc3c(cc2F)c(=O)c(C(=O)O)cn3C2CC2)C1` (mixture of isomers), the MIC against Staphylococcus aureus [1] is 0.013 µg/mL; with Escherichia coli [3] (setting [20]), 0.1 µg/mL; with Pseudomonas aeruginosa (setting [21]) it was 1.6 µg/mL; in the assay on Streptococcus pneumoniae [4], 0.013 µg/mL; in the assay with Staphylococcus aureus [6] (setting [22]) it was 0.1 µg/mL; with Enterobacter cloacae (setting [23]), 0.1 µg/mL. Besides, the MIC with Klebsiella pneumoniae (setting [24]) is 0.2 µg/mL; with Enterococcus faecalis (setting [25]) it was 0.1 µg/mL; against Streptococcus pyogenes [9] it was 0.025 µg/mL; in the assay with Providencia rettgeri (setting [26]) it was 0.4 µg/mL. Also, the PD50 with Streptococcus pyogenes [2] and in the assay on Streptococcus pyogenes [5] was 2 mg/kg throughout. Besides, the Cytotoxicity in assay [7] came out at 130 µg/mL. For the same molecule, the Dose in the assay filed under Mus musculus [8] came out at 18 mg/kg.

On to `C[C@@H](N)[C@H]1CCN(c2nc3c(cc2F)c(=O)c(C(=O)O)cn3-c2ccc(F)cc2F)C1` (racemic), for which the MIC with Staphylococcus aureus [1] (setting [22]) came to 0.006 µg/mL (≈ 0.0139 µM); with Escherichia coli [3] (setting [20]) it was 0.1 µg/mL (≈ 0.231 µM); in the assay on Pseudomonas aeruginosa (setting [21]) it was 0.8 µg/mL (≈ 1.85 µM); in the assay with Streptococcus pneumoniae [4] (setting [27]), 0.006 µg/mL (≈ 0.0139 µM); in the assay with Staphylococcus aureus [6] (setting [22]), 0.05 µg/mL (≈ 0.116 µM); in the assay on Enterobacter cloacae (setting [23]) it was 0.2 µg/mL (≈ 0.463 µM). Further, the MIC in the assay with Klebsiella pneumoniae (setting [24]) is 0.2 µg/mL (≈ 0.463 µM); in the assay on Enterococcus faecalis (setting [25]) it was 0.025 µg/mL (≈ 0.0578 µM); against Streptococcus pyogenes [13], 0.006 µg/mL (≈ 0.0139 µM); in the assay with Providencia rettgeri (setting [26]) it was 0.4 µg/mL (≈ 0.925 µM). The molecule also yielded a PD50 with Escherichia coli [10] of 3 mg/kg. Moreover, the ED50 is 1 mg/kg in the assay on Streptococcus pyogenes [2] (Streptococcus pyogenes); 1 mg/kg with Streptococcus pyogenes [5] (Streptococcus pyogenes, C 203, sc, read-out: PD50); 1 mg/kg with Escherichia coli [12]. In the assay filed under Mus musculus [11], this molecule had a Dose of more than 100 mg/kg. The Cytotoxicity in assay [7] worked out at 280 µg/mL. This molecule also showed an IC50 against DNA gyrase of 1160 nM.

Regarding `CN[C@H](C)[C@@H]1CCN(c2nc3c(cc2F)c(=O)c(C(=O)O)cn3C2CC2)C1`, the MIC in the assay on Staphylococcus aureus [1] (setting [22]) came out at 0.05 µg/mL (≈ 0.134 µM); in the assay on Escherichia coli [3] (setting [20]) it was 0.1 µg/mL (≈ 0.267 µM); in the assay with Pseudomonas aeruginosa (setting [21]) it was 1.6 µg/mL (≈ 4.27 µM); in the assay with Streptococcus pneumoniae [4] (setting [27]) it was 0.025 µg/mL (≈ 0.0668 µM); in the assay with Staphylococcus aureus [6] (setting [22]), 0.1 µg/mL (≈ 0.267 µM); in the assay on Enterobacter cloacae (setting [23]), 0.1 µg/mL (≈ 0.267 µM). Also, the MIC in the assay with Klebsiella pneumoniae (setting [24]) is 0.2 µg/mL (≈ 0.534 µM); in the assay on Enterococcus faecalis (setting [25]), 0.1 µg/mL (≈ 0.267 µM); with Streptococcus pyogenes [9] (setting [28]), 0.05 µg/mL (≈ 0.134 µM); in the assay with Providencia rettgeri (setting [26]) it was 0.4 µg/mL (≈ 1.07 µM). Also, the results for the ED50 in the assay on Escherichia coli [10] and with Escherichia coli [12] were 5 mg/kg and 1 mg/kg, respectively. In addition, in the assay filed under Mus musculus [11], the Dose came out at 30 mg/kg. The IC50 in [14] was 88 µg/mL (≈ 235 µM).

Take `CCN[C@@H](C)[C@H]1CCN(c2nc3c(cc2F)c(=O)c(C(=O)O)cn3C2CC2)C1`: the MIC with Staphylococcus aureus [1] (setting [22]) was found to be 0.4 µg/mL (≈ 1.03 µM); in the assay on Escherichia coli [3] (setting [20]) it was 0.4 µg/mL (≈ 1.03 µM); with Pseudomonas aeruginosa (setting [21]) it was 6.3 µg/mL (≈ 16.2 µM); in the assay on Staphylococcus aureus [6] (setting [22]), 0.8 µg/mL (≈ 2.06 µM); in the assay on Enterobacter cloacae (setting [23]), 0.8 µg/mL (≈ 2.06 µM); with Klebsiella pneumoniae (setting [24]) it was 0.8 µg/mL (≈ 2.06 µM). Besides, the MIC was 0.2 µg/mL (≈ 0.515 µM) in the assay with Streptococcus pneumoniae [16], 0.8 µg/mL (≈ 2.06 µM) with Enterococcus faecalis (setting [25]), 0.4 µg/mL (≈ 1.03 µM) with Streptococcus pyogenes [9] (setting [28]) and 3.1 µg/mL (≈ 7.98 µM) in the assay with Providencia rettgeri (setting [26]). Besides, the ED50 in the assay with Streptococcus pyogenes [2] and in the assay on Streptococcus pyogenes [15] was 12 mg/kg each time.

For the molecule `CN[C@H](C)[C@H]1CCN(c2cc3c(cc2F)c(=O)c(C(=O)O)cn3C2CC2)C1` (mixture of isomers), the MIC in the assay with Staphylococcus aureus [1] was 0.05 µg/mL; in the assay on Escherichia coli [3], 0.2 µg/mL; in the assay with Pseudomonas aeruginosa it was 1.6 µg/mL; against Streptococcus pneumoniae [4], 0.05 µg/mL; against Staphylococcus aureus [6] it was 0.2 µg/mL; against Enterobacter cloacae, 0.2 µg/mL. Also, the MIC came to 0.4 µg/mL in the assay on Klebsiella pneumoniae, 0.1 µg/mL with Enterococcus faecalis, 0.05 µg/mL in the assay with Streptococcus pyogenes [9] and 0.8 µg/mL with Providencia rettgeri. Also, the ED50 in the assay on Escherichia coli [10] was 7 mg/kg; in the assay with Escherichia coli [12], 1 mg/kg. For the same molecule, the PD50 in the assay on Streptococcus pyogenes [2] stood at 7 mg/kg; in the assay with Streptococcus pyogenes [5] it was 1 mg/kg. Also, the Cytotoxicity in [7] was 180 µg/mL. In addition, the Phototoxicity in the assay listed under Mus musculus [17] came to 100 mg/kg.

As to `C[C@@H](N)[C@H]1CCN(c2nc3c(cc2F)c(=O)c(C(=O)O)cn3C2CC2)C1` (mixture of isomers), the Dose in the assay listed under Mus musculus [18] turned out to be 30 mg/kg. Besides, the MIC was 0.003 µg/mL with Staphylococcus aureus [1]; 0.025 µg/mL in the assay with Escherichia coli [3]; 0.4 µg/mL in the assay with Pseudomonas aeruginosa; 0.003 µg/mL against Streptococcus pneumoniae [4]; 0.025 µg/mL against Staphylococcus aureus [6]; 0.05 µg/mL in the assay on Enterobacter cloacae. Also, the MIC against Klebsiella pneumoniae is 0.05 µg/mL; against Enterococcus faecalis, 0.013 µg/mL; with Streptococcus pyogenes [9], 0.013 µg/mL; against Providencia rettgeri it was 0.1 µg/mL. Moreover, the PD50 was 2 mg/kg in the assay on Escherichia coli [10], 3 mg/kg in the assay on Streptococcus pyogenes [2] and 0.4 mg/kg in the assay on Escherichia coli [12]. The ED50 in the assay with Streptococcus pyogenes [19] came out at 1 mg/kg. The molecule further yielded a Cytotoxicity in [7] of 33 µg/mL. This molecule also gave an IC50 against DNA gyrase of 2080 nM.
